In the library only some 2.2% were active in any assay of this set; here they are far more common.
Rin1-Abl PPI inh – inhibitors of Rin1-Abl protein binding, primary screen, biochemical, TR-FRET | hit rate 0.4% among 360,000 | inhibition, % at 7.35 µM; in the data active = inhibition above about 5%, passing the limit was not always enough
SUMO HTRF inh – inhibitors of in vitro SUMOylation cascade, primary screen, biochemical, HTRF, uHTS; SUMO-conjugating enzyme UBC9 (Homo sapiens), P63279; HTRF SUMOylation assay, SAE1/SAE2 + UBC9; inhibition, % at 35 µM; hit rate 0.36% among 290,000; AID 2006, 2009; in the data active = inhibition above about 50%, passing the limit was not always enough
GSTO1 counter – inhibitors of recombinant GSTO1, primary screen, counter-screen for RBBP9 inhibitor project, biochemical, fluorescence polarization | AID 1974, 2009 | activity-based probe fluorescence polarization | hit rate 1.1% among 300,000 | inhibition, % at 5.96 µM | Glutathione S-transferase omega-1 (Homo sapiens), P78417;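 active = inhibition above the campaign mean inhibition plus 3 SD, cut at about 35% in these data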;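 also: 0% = GSTO1-1 with DMSO and 100% = wells lacking GSTO1-1 enzyme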
UBC13 polyUb – UBC13 polyubiquitin chain formation inhibitors, primary screen, biochemical, TR-FRET, uHTS; inhibition, % at 20 µM; hit rate 0.47% among 330,000; Ubiquitin-conjugating enzyme E2 N (Homo sapiens), P61088; AID 485273, 2010; in the data active = inhibition above about 45%, passing the limit was not always enough
PAD4 FP inh – human PAD4 inhibitors, primary screen, biochemical, fluorescence polarization, 1536-well format; AID 485272, 2010; recombinant PAD4, RCA probe fluorescence polarization; hit rate 0.41% among 330,000; inhibition, % at 6.36 µM; Protein-arginine deiminase type-4 (Homo sapiens), Q9UM07;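 active = percent inhibition above a cutoff equal to the mean of all tested compounds plus 3 SD, cut at about 15% in these data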;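 also: 0% = PAD4 with RCA probe and DMSO and 100% = probe without PAD4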
Target sequence (Q9UM07 whole entry, looked up): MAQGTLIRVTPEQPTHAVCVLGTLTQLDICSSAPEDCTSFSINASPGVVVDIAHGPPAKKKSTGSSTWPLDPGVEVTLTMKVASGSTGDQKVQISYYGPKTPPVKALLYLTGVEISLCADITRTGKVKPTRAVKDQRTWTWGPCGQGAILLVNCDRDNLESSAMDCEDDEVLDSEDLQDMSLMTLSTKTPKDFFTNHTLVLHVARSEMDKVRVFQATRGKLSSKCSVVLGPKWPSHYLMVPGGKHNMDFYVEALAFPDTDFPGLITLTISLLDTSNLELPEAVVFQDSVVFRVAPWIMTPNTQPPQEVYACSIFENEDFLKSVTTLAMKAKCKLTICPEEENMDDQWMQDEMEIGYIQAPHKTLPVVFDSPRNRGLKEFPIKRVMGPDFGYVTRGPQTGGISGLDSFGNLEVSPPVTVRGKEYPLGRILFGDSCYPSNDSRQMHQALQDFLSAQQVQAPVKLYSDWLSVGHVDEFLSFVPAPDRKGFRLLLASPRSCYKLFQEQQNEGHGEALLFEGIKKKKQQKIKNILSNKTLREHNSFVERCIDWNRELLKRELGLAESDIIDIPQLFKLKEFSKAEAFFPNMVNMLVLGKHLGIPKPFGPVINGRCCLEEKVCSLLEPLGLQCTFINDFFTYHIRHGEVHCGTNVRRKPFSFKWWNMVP
Apaf-1 inh – inhibitors of human Apaf-1 apoptosome, primary screen, biochemical, DEVD-Rh110 fluorescence, uHTS; Apoptotic protease-activating factor 1 (Homo sapiens), O14727; reconstituted apoptosome caspase-3 activity; inhibition, % at 20 µM; hit rate 0.71% among 330,000; active = inhibition of at least 40% at 20 µM;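 also: plate controls were DMSO wells for no effect and DEVD-CHO caspase inhibitor wells for full effect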
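Material: biochemical Apaf-1 apoptosome reconstitution. Medium: Hepes buffer, pH 7.5. Also added: cytochrome c activation, bis-DEVD rhodamine 110 substrate. Timing: 30 min compound preincubation, 50 min activation, room temperature. Measured by: rhodamine 110 fluorescence at Ex 480/Em 540 nm.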
PAD4 confirm – human PAD4 inhibitors, confirmation, biochemical, fluorescence polarization | shares compounds with PAD4 FP inh | recombinant PAD4, RCA probe fluorescence polarization | inhibition, % at 6.36 µM | hit rate 28% among 1,200;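 active = mean inhibition across replicates above the hit cutoff set by the earlier primary screen, cut at about 15% in these data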;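 also: inhibitors block active-site labeling by the probe so polarization falls; 0% = PAD4 with probe and DMSO and 100% = probe without PAD4 enzyme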
Numbers without * were called inactive; / = not tested or not shown.

SMILES | Rin1-Abl PPI inh | SUMO HTRF inh | GSTO1 counter | UBC13 polyUb | PAD4 FP inh | Apaf-1 inh | PAD4 confirm
Cc1ccc(-n2nc(C)c3c2OC(N)=C(C#N)C3c2ccc(F)cc2)cc1 (centres undefined) | 1 | 6 | 42* | -4 | 43* | 3 | -1
COc1ccc(S(=O)(=O)Nc2ccccc2C)cc1 | 3 | 1 | -4 | 7 | 75* | 5 | 3
CCN1C=C(Cc2ccc(OC)cc2)C2=C(C1)C(c1ccc(OC)cc1)C(C#N)=C(N)O2 (centres undefined) | 1 | -14 | 3 | -12 | 42* | 8 | 4
CCN1/C(=C/c2ccc3ccccc3[n+]2CCCS(=O)(=O)[O-])C=Cc2cc(C)ccc21 | -8 | 14 | / | / | / | / | /
COC(=O)C1CCN(CC(=O)Nc2ccc3c(c2)OCCO3)CC1 | 0 | / | / | 11 | 2 | -6 | /
Clc1cccc(CN2CCN(c3nc4nonc4nc3NC3CC3)CC2)c1 | -8 | 0 | 5 | 3 | -3 | -8 | /
COc1ncnc2c1NC1=C(S2)C(=NCCC(=O)O)CC(C)(C)C1 | -5 | 32 | 3 | -54 | 20* | 7 | 24*
C#CCOCCOCCOCCNc1nc(N2CCN(C(=O)[C@H](CCC(=O)O)n3cc(C(N)[C@H](C)CC)nn3)CC2)nc(N2CCN(C(=O)[C@H](Cc3cc4ccccc4[nH]3)n3cc(C(N)[C@H](C)CC)nn3)CC2)n1 (some centres undefined) | / | 12 | 4 | 7 | 27* | -6 | 10
CCCCCC(=O)N1C[C@H](n2cc(-c3ccc(F)cc3)nn2)[C@@H](O)C[C@@H]1c1ccc(Cl)cc1 | 0 | / | / | / | / | / | /
c1ccc(C2=NNC(=NC3CC3)SC2)cc1 | 3 | 5 | 2 | -8 | 22* | 1 | 1
CCOc1ccccc1C(=O)NCC(=O)NCCCc1ccccc1 | -6 | -6 | 0 | 14 | 62* | 3 | -1
CCCC(=O)Nc1ccc(Br)c(Cl)c1 | 3 | 0 | -5 | 10 | 15* | 11 | 11
COC(=O)[C@@H]1C[C@]2(OC(=O)c3ccccc3)C=CC(=O)C[C@@H]2N1C(=O)OCc1ccccc1 | 3 | -18 | 6 | 5 | 19* | 21 | 22*
CN(C)c1cccc(C(=O)NNC(=O)CSc2ccccc2)c1 | 2 | 9 | 6 | 9 | 0 | 6 | /
CCOC(=O)c1ccc2ncc(C(=O)OCC)c(NCCN3CCOCC3)c2c1 | -4 | 14 | -2 | 4 | -1 | -1 | /
CCOc1ccccc1N1CCN(C(=S)Nc2ccc(S(=O)(=O)Nc3ncccn3)cc2)CC1 | 0 | 13 | 2 | -14 | 0 | -8 | /
COc1cc(-c2nc(C(=O)NCC3CCCO3)cc3c2[nH]c2ccccc23)cc(OC)c1OC (centres undefined) | 4 | 3 | -8 | 13 | 33* | 0 | 38*
CC(C)c1nc(NCc2ccccc2)c(C#N)c2c1CCCC2 | -2 | 19 | 20 | 14 | 0 | 7 | /
CCC(CC)c1nnc(NC(=O)c2cccc(S(=O)(=O)N3CCOCC3)c2)s1 | -2 | / | / | 11 | -1 | 6 | /
COC/C=C/C1=CC2=CC(=O)C(C)(OC(=O)c3cnc4ccccc4n3)C(=O)C2=CN1CC(C)C (centres undefined) | -1 | / | 32 | -66 | 19* | 41* | -1
COC(=O)c1cnn(-c2ccccc2)c1C(OC)OC | -2 | 10 | -1 | 0 | 18* | -14 | 2
O=C(CSc1nc(C2CC2)nc2ccccc12)N1CCCCC1 | 3 | -1 | -29 | 8 | 4 | -6 | /
O=C(CN1CCCCC1)Nc1ccc(C(F)(F)F)cc1Cl | 0 | 12 | -3 | 6 | 18* | 5 | -6
Nc1cc(C(=O)OCC(=O)Nc2cccc(S(=O)(=O)N3CCOCC3)c2)ccc1Cl | 1 | / | / | 12 | -1 | -1 | /
CC(=O)N1CCN(c2ccc(NS(=O)(=O)c3ccc(C)cc3)cc2)CC1 | 3 | 14 | 6 | 0 | 24* | 5 | 2
SMILES | Rin1-Abl PPI inh | SUMO HTRF inh | GSTO1 counter | UBC13 polyUb | PAD4 FP inh | Apaf-1 inh | PAD4 confirm
Cc1[nH]c2ccccc2c1/C=N/Nc1nncn1N | 2 | -18 | 23 | 9 | 35* | 0 | 7
Cc1ccc(C(c2c(C)[nH][nH]c2=O)c2c(C)[nH][nH]c2=O)cc1 | 5 | -5 | 22 | -14 | -6 | 8 | /
Cc1cnc(CNC(=O)CC2C(=O)NCCN2Cc2cccc(F)c2F)cn1 (centres undefined) | 1 | 17 | 16 | -7 | 2 | 2 | /
COc1ccc(C(C)(O)c2nc(-c3ccc(F)cc3OC)cs2)cc1 (centres undefined) | 0 | / | / | / | / | / | /
COc1cc(F)ccc1-c1csc(C(O)c2ccccc2)n1 (centres undefined) | -1 | / | / | / | / | / | /
O=C(NCc1ccccc1)/C(=C\c1ccccc1)NC(=O)c1ccco1 | 0 | -1 | 3 | -4 | -2 | -3 | /
O=C(O)CC/C(=N\NC(=O)CNC(=O)c1ccc(F)cc1)c1ccccc1 | -3 | 1 | -2 | 10 | 18* | -7 | -6
CCc1nnc(N/N=C\c2ccc(OC(C)=O)c(OC)c2)n1N | 7 | -1 | 21 | -9 | 25* | 1 | 0
COc1cc(/C=N/Nc2nncn2N)ccc1OCc1c(C)no[n+]1[O-] | -7 | 15 | 16 | -2 | 45* | -4 | -9
C[C@@H]1CN([C@H](C)CO)C(=O)c2c(c3ccccc3n2C)-c2ccccc2CO[C@H]1CN(C)C(=O)CCC(F)(F)F | -3 | / | / | / | / | / | /
Cc1cccc(C(=O)O/N=C(\N)Cc2cccc3ccccc23)c1 | 4 | 6 | -3 | -135 | 34* | 13 | 4
COc1ccccc1C(=O)NCCC(=O)N1CC(C)OC(C)C1 (centres undefined) | 3 | / | / | / | / | / | /
Cc1cccc(NC(=S)NNc2ncc(C(F)(F)F)cc2Cl)c1 | -3 | 7 | -2 | -12 | 2 | 7 | /
C[C@H]1CN([C@@H](C)CO)C(=O)CCCn2nncc2CO[C@H]1CN(C)S(=O)(=O)c1cccc(F)c1 | -1 | / | / | / | / | / | /
CC(C)(C)c1cc(CCC(=O)NNC(=O)c2ccncc2)cc(C(C)(C)C)c1O | 3 | / | / | -4 | 3 | 4 | /
CC(OC(=O)c1ccc(Cl)c([N+](=O)[O-])c1)C(=O)N1CCN(Cc2ccccc2)CC1 (centres undefined) | 4 | / | / | 11 | 1 | -2 | /
O=C(O)c1ccccc1SSc1ccccc1C(=O)O | -1 | 9 | 19 | -1 | 45* | 13 | 38*
COCC(=O)Nc1nc(-c2ccc(C)cc2)c(C)s1 | -1 | 6 | -8 | -3 | -8 | 5 | /
COc1ccc(CCN(C(=O)c2snc(C(N)=O)c2N)C(C)C(=O)NC2CCCCC2)cc1OC (centres undefined) | 1 | 10 | 4 | 8 | 2 | 0 | /
C(=Nc1ccc(Nc2ccccc2)cc1)c1ccc2ccccc2c1 | 14* | -15 | 34 | / | 24* | / | 3
